ChEMBL document CHEMBL4428028, “Novel Combretastatin-2-aminoimidazole Analogues as Potent Tubulin Assembly Inhibitors: Exploration of Unique Pharmacophoric Impact of Bridging Skeleton and Aryl Moiety” (J Med Chem, 2016)
pIC50, pKd: −log10 of the molar value. Active and inactive are the calls of the source. No cut-off for these calls is given here.

Experiments:
HeLa = experiment: Antiproliferative activity against human HeLa cells incubated for 24 hrs by sulforhodamine B assay; assay type: functional, cell-based
In short: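 HeLa cells (1 × 10⁵ cells/mL) attached 24 h in MEM with 10% FBS, 37 °C, 5% CO2. Then treated with serial dilutions, DMSO final <0.1%, for 24 h. Fixed with 50% TCA, sulforhodamine B read-out, IC50 derived. Three independent experiments.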

MCF7 [1] = experiment: Antiproliferative activity against human MCF7 cells incubated for 48 hrs by sulforhodamine B assay; assay type: functional, cell-based; conditions: MCF7, 48 h
In short: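 MCF-7 cells (1 × 10⁵ cells/mL) attached 24 h in MEM with 10% FBS, 37 °C, 5% CO2. Exposed to serial dilutions, DMSO final <0.1%, for 48 h. TCA (50%) fixation, sulforhodamine B staining, IC50 determined. Three independent sets.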

[2] = Binding affinity to goat brain tubulin assessed as reduction in binding of 5-(Quinolin-3-yl)-4-(3,4,5-trimethoxyphenyl)-1H-imidazol-2-amine to tubulin incubated for 15 mins by fluorescence based assay; design: species or system Ovis aries
In short: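 Goat brain tubulin (3 μM) was preincubated with competitor (1–20 μM) in 25 mM PIPES, pH 6.8, for 15 min at 25 °C. The 2-aminoimidazole probe (6 μM) was then added for 15 min at 25 °C. Emission was recorded at 420–520 nm with excitation at 350 nm. Ki was calculated as EC50/(1 + L/Kd). Three sets were run.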

Ovis aries = organism: Ovis aries; experiment: Inhibition of goat brain tubulin assembly at 20 uM incubated for 10 mins by spectrophotometry
In short: (§1)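 Goat brain tubulin (12 μM; glutamate-purified, >97% pure) held 10 min on ice with compound in 25 mM PIPES, 1 mM EGTA, 3 mM MgCl2, 1 M glutamate. Then 1 mM GTP added. Assembly followed at 350 nm, 37 °C, for 20 min. Three independent experiments.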

Huh-7 = experiment: Antiproliferative activity against human HuH7 cells incubated for 24 hrs by sulforhodamine B assay; assay type: functional, cell-based; conditions: Huh-7, 24 h
In short: (§2)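 Cells grown in DMEM with 2.2 g/L sodium bicarbonate, 10% FBS and antibiotic–antimycotic at 37 °C under 5% CO2. Compounds were dissolved in DMSO and diluted in medium (final DMSO <0.1%). Cells were exposed to a concentration series for 24 h, fixed with 50% TCA and stained with sulforhodamine B. IC50 was derived from three independent experiments.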

MCF7 [3] = experiment: Induction of cell cycle arrest in human MCF7 cells assessed as accumulation at S phase at 50 nM incubated for 24 hrs by propidium iodide staining based flow cytometry (reference value: 35%); assay type: functional
MCF7 [4] = experiment: Induction of cell cycle arrest in human MCF7 cells assessed as accumulation at S phase at 10 nM incubated for 24 hrs by propidium iodide staining based flow cytometry (reference value: 35%); assay type: functional
MCF7 [5] = experiment: Induction of cell cycle arrest in human MCF7 cells assessed as accumulation at G2/M phase at 10 nM incubated for 24 hrs by propidium iodide staining based flow cytometry (reference value: 16%); assay type: functional
MCF7 [6] = experiment: Induction of cell cycle arrest in human MCF7 cells assessed as accumulation at G1 phase at 50 nM incubated for 24 hrs by propidium iodide staining based flow cytometry (reference value: 49%); assay type: functional
MCF7 [7] = experiment: Induction of cell cycle arrest in human MCF7 cells assessed as accumulation at G2/M phase at 5 nM incubated for 24 hrs by propidium iodide staining based flow cytometry (reference value: 16%); assay type: functional
MCF7 [8] = experiment: Induction of cell cycle arrest in human MCF7 cells assessed as accumulation at S phase at 5 nM incubated for 24 hrs by propidium iodide staining based flow cytometry (reference value: 35%); assay type: functional
MDA-MB-231 [9] = experiment: Inhibition of cell migration of human MDA-MB-231 cells at 150 nM by wound closure assay; assay type: functional
In short: (§3)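 MDA-MB-231 cells grown to 90% confluency in 35 mm dishes and scratched with a microtip. Incubated without or with compound. Wound closure imaged at 0, 4 and 18 h and expressed as percent closure.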

MDA-MB-231 [10] = experiment: Inhibition of cell migration of human MDA-MB-231 cells at 50 nM by wound closure assay; assay type: functional; in short: as §3
MCF7 [11] = experiment: Induction of cell cycle arrest in human MCF7 cells assessed as accumulation at G1 phase at 10 nM incubated for 24 hrs by propidium iodide staining based flow cytometry (reference value: 49%); assay type: functional
MCF7 [12] = experiment: Induction of cell cycle arrest in human MCF7 cells assessed as accumulation at G1 phase at 5 nM incubated for 24 hrs by propidium iodide staining based flow cytometry (reference value: 49%); assay type: functional
EMT6 = experiment: Antiproliferative activity against drug resistant mouse EMT6/AR1 cells incubated for 24 hrs by sulforhodamine B assay; assay type: functional, cell-based; conditions: EMT6, 24 h; in short: as §2
[13] = Inhibition of goat brain tubulin assembly incubated for 10 mins by spectrophotometry; design: species or system Ovis aries; in short: as §1
MCF7 [14] = experiment: Induction of cell cycle arrest in human MCF7 cells assessed as accumulation at G2/M phase at 50 nM incubated for 24 hrs by propidium iodide staining based flow cytometry (reference value: 16%); assay type: functional
MDA-MB-231 [15] = experiment: Antiproliferative activity against human MDA-MB-231 cells incubated for 24 hrs by sulforhodamine B assay; assay type: functional, cell-based; conditions: MDA-MB-231, 24 h; in short: as §2

## COc1cc(-c2nc(N)[nH]c2-c2ccccc2)cc(OC)c1OC
HeLa
  pIC50: 4.47
MCF7 [1]
  pIC50: 4.57

## COc1cc(-c2nc(N)[nH]c2-c2ccc(Cl)cc2)cc(OC)c1OC
HeLa
  pIC50: 5.52
MCF7 [1]
  pIC50: 5.10

## COc1cc([C@@H]2c3cc4c(cc3[C@H](O)[C@H]3COC(=O)[C@H]23)OCO4)cc(OC)c1OC [PODOFILOX]
[2]
  pKd: 6.52

## Nc1nc(-c2ccccc2)c(-c2ccccc2)[nH]1
Ovis aries
  inhibition: inactive
HeLa
  pIC50: 6.71
MCF7 [1]
  pIC50: 6.73

## COc1cc(-c2nc(N)[nH]c2-c2ccc(N)nc2)cc(OC)c1OC
HeLa
  pIC50: 4.74
MCF7 [1]
  pIC50: 4.68

## COc1ccc(/C=C\c2cc(OC)c(OC)c(OC)c2)cc1O [COMBRETASTATIN A4]
Huh-7
  pIC50: 6.37
MCF7 [3]
  Activity: 23%
MCF7 [4]
  Activity: 16%
MCF7 [5]
  Activity: 43%
MCF7 [6]
  Activity: 14%
[2]
  pKd: 6.17
MCF7 [7]
  Activity: 26%
MCF7 [8]
  Activity: 23%
MDA-MB-231 [9]
  inhibition at 0.15 µM: 52%
HeLa
  pIC50: 7.60
MDA-MB-231 [10]
  inhibition at 0.05 µM: 8%
MCF7 [11]
  Activity: 41%
MCF7 [12]
  Activity: 51%
EMT6
  pIC50: 6.31
[13]
  pIC50: 5.77
MCF7 [14]
  Activity: 63%
MCF7 [1]
  pIC50: 7.74
MDA-MB-231 [15]
  pIC50: 6.48

## COc1cc(-c2nc(N)[nH]c2-c2cccc(N)c2)cc(OC)c1OC
HeLa
  pIC50: 5.10
MCF7 [1]
  pIC50: 5.22

## COc1cc(-c2nc(N)[nH]c2-c2ccc3[nH]ccc3c2)cc(OC)c1OC
HeLa
  pIC50: 5.52
MCF7 [1]
  pIC50: 5.10

## COc1ccc(-c2[nH]c(N)nc2-c2cc(OC)c(OC)c(OC)c2)cc1OC
HeLa
  pIC50: 7.17
[13]
  pIC50: 4.96
MCF7 [1]
  pIC50: 7.15
